Experimental findings from ChEMBL document CHEMBL4266033, “Neolymphostin A Is a Covalent Phosphoinositide 3-Kinase (PI3K)/Mammalian Target of Rapamycin (mTOR) Dual Inhibitor That Employs an Unusual Electrophilic Vinylogous Ester” (J Med Chem, 2018) are described below.

Calls of active or inactive are those of the source. The rule behind the calls is not given here.

Data set [1] in a line: Electrophilicity towards N-alpha-acetyl lysine in 100 mM pH 8.1 phosphate buffer assessed as (S)-2-acetamido-6-(3-oxo-3-(pyridin-2-yl)prop-1-enylamino)hexanoic acid formation using 10 fold excess N-alpha-acetyl lysine at 25 degC by NMR spectrscopy. Type of data set: physicochemical. The essentials: (§1)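 NMR kinetics of the model electrophile with and without Nα-acetyl lysine, set up as in the glutathione protocol. Phosphate-buffered D2O (100 mM) was at pH 8.1. Electrophile diluted from a 200 mM DMSO-d6 stock; lysine solution freshly prepared in the same buffer.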

A short description of data set [2]: Glutathione reactivity assessed as formation of (2S)-2-amino-5-((2R)-1-(carboxymethylamino)-3-(1-methoxy-3-oxo-3-(pyridin-2-yl)propylthio)-1-oxopropan-2-ylamino)-5-oxopentanoic acid in presence of pH 7.4 at 25 degC by NMR based method. The following applies: gsh. Type of data set: physicochemical.
The nature of data set [3]: Electrophilicity towards N-alpha-acetyl lysine in 100 mM pH 8.1 phosphate buffer assessed as 3-hydroxy-1-(pyridin-2-yl)prop-2-en-1-one formation using 10 fold excess N-alpha-acetyl lysine at 25 degC by NMR spectrscopy. The data set is classed as physicochemical. In a few lines: as §1
Data set [4] is described as follows: Electrophilicity towards N-alpha-acetyl lysine in 100 mM pH 7.4 phosphate buffer using 10 fold excess N-alpha-acetyl lysine at 25 degC by NMR spectrscopy. Type of data set: physicochemical. In a few lines: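 Model electrophile with tenfold excess Nα-acetyl lysine in 100 mM phosphate buffer, pH 7.4, at 25 °C. Set up as in the glutathione NMR kinetics (1.0 mM electrophile from DMSO-d6 stock, buffered D2O).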

A short description of data set [5]: Glutathione reactivity assessed as formation of (2S)-2-amino-5-((2R)-1-(carboxymethylamino)-3-(1-methoxy-3-oxo-3-(pyridin-2-yl)propylthio)-1-oxopropan-2-ylamino)-5-oxopentanoic acid in presence of pH 7.4 at 37 degC by NMR based method. Type of data set: physicochemical. The note with it: gsh.
Data set [6] concerns HeLa. Put plainly: Inhibition of PI3K in human HeLa cells assessed as reduction in EGF-stimulated AKT phosphorylation at T308 at 1 to 100 nM preincubated for 10 mins followed by EGF stimulation measured after 5 mins by Western blot analysis. The data set is classed as cell-based. The essentials:
(§2)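 HeLa cells were serum-starved overnight, pretreated with compound for 10 min, then stimulated with 10 ng mL-1 EGF for 5 min. Lysis was in boiling SDS sample buffer, with protein quantified at 660 nm. Equal protein was resolved by SDS-PAGE and Western blotted for pEGFR Tyr1068, pAKT Ser473/Thr308, and pERK1/2 Thr202/Tyr204 with total proteins and GAPDH, detected by ECL.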

Data set [7] has as its system HeLa. In words: Inhibition of PI3K in human HeLa cells assessed as reduction in EGF-stimulated AKT phosphorylation at S473 at 1 to 100 nM preincubated for 10 mins followed by EGF stimulation measured after 5 mins by Western blot analysis. Type of data set: cell-based. The essentials:
as §2
Background: Immunoblotting shows a protein as a band on a membrane.

The test system of data set [8] is HeLa. In words: Inhibition of PI3K in human HeLa cells assessed as reduction in EGF-stimulated AKT phosphorylation at S473 at 100 nM preincubated for 10 mins followed by EGF stimulation measured after 5 mins by Western blot analysis. The data set is classed as cell-based. The essentials: (§3)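 HeLa cells serum-starved overnight, pretreated with compound for 10 min, then stimulated with EGF at 10 ng mL-1 for 5 min. Lysis in boiling SDS sample buffer, protein quantified, equal protein boiled 5 min and run on SDS-PAGE. Transfer to PVDF, Western blot for EGFR/pEGFR (Tyr1068), AKT/pAKT (Ser473, Thr308), ERK1/2/pERK1/2 (Thr202/Tyr204) and GAPDH, with ECL detection.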

For data set [9], the system named is HeLa. In words: Inhibition of PI3K in human HeLa cells assessed as reduction in EGF-stimulated AKT phosphorylation at T308 at 100 nM preincubated for 10 mins followed by EGF stimulation measured after 5 mins by Western blot analysis. The data set is classed as cell-based. The essentials: as §3
The target in data set [10] is Epidermal growth factor receptor (Homo sapiens) (UniProt P00533). In words: Inhibition of EGFR in human HeLa cells assessed as reduction in EGF-stimulated EGFR Y1068 phosphorylation at 100 nM preincubated for 10 mins followed by EGF stimulation measured after 5 mins by Western blot analysis. Type of data set: cell-based. The essentials:
as §3

Data set [11] shares this target. In words: Inhibition of EGFR in human HeLa cells assessed as reduction in EGF-stimulated ERK1/2 phosphorylation at T202/Y204 at 100 nM preincubated for 10 mins followed by EGF stimulation measured after 5 mins by Western blot analysis. Type of data set: cell-based. The essentials:
as §3

Epidermal growth factor receptor (Homo sapiens), sequence (P00533 whole entry): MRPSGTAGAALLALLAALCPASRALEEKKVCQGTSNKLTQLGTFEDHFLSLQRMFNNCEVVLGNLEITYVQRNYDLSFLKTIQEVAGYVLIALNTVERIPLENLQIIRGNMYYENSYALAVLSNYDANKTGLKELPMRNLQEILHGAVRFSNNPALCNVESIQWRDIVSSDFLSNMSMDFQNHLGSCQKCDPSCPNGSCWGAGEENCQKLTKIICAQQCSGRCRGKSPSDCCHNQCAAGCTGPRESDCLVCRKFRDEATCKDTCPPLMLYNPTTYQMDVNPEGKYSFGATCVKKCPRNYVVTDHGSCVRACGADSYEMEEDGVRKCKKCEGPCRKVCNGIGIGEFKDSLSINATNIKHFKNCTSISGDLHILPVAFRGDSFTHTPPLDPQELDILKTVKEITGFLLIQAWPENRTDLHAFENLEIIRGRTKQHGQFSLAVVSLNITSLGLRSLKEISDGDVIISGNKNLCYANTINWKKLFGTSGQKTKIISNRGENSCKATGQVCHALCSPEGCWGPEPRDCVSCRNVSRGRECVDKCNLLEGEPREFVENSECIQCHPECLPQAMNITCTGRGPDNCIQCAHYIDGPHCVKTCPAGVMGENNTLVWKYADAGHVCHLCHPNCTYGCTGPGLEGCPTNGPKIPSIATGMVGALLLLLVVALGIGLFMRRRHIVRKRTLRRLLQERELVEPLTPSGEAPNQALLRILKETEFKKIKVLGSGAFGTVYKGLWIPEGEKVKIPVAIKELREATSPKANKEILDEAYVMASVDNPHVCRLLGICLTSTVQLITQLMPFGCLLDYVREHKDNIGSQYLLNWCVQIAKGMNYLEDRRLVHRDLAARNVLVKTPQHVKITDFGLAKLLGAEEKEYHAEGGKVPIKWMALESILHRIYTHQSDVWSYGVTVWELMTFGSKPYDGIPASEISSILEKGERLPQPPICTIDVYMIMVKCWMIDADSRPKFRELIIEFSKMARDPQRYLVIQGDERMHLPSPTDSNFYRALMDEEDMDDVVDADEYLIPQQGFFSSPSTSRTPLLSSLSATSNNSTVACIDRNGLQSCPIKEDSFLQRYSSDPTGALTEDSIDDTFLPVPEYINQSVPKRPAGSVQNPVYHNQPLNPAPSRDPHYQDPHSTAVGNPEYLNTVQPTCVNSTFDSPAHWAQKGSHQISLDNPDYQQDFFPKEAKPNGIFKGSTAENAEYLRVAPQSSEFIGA

With `CO/C=C/C(=O)c1ccccn1`, the t1/2 in data set [1] is 60 min; in data set [2], 13 min; in [3] it was 1440 min; in data set [5], 5.4 min. Further, the Activity entry in [4] is given as “Not Active”.

For the compound `CC(C)C(=O)Nc1cc(N)c2c3c(cc(C(=O)CCO)nc13)C=N2`, the inhibition result in data set [6] and in data set [7] was “inactive” throughout.

With `COC[C@H]1OC(=O)c2coc3c2[C@@]1(C)C1=C(C3=O)[C@@H]2CCC(=O)[C@@]2(C)C[C@H]1OC(C)=O`, the inhibition result in data set [8] and in data set [9] was “Active” in each case. Further, the inhibition entry in data set [10] and in data set [11] was “inactive” in each case.
